Assay outcomes from PubChem BioAssay.
KCNK9 inh – human KCNK9 channel inhibition; HEK293 KCNK9, FluxOR thallium flux fluorescence; active compounds read low; Q9NPC2; B-score at 10 µM; actives 1.2% (n = 310,000);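 active = ratio B-score over 3 SD below the library mean, with starting fluorescence within 5 SD of its mean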;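 note: negative B-score means less thallium flux so channel inhibition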
Target sequence (Q9NPC2 whole entry, looked up): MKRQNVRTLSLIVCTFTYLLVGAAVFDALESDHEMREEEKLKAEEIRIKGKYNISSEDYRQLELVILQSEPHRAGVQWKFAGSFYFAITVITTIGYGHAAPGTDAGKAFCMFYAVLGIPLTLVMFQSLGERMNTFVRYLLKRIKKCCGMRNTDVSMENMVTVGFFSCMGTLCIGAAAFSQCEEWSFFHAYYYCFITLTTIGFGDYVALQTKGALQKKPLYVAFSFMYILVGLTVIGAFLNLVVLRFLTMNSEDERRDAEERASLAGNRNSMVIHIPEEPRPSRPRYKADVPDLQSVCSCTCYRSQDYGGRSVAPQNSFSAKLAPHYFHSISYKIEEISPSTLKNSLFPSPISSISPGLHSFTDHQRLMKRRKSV
KCNK3 block – human KCNK3 channel inhibition, primary screen; O14649; actives 0.84% (n = 340,000); AID 602410; CHO-KCNK3 thallium flux, FluxOR fluorescence; active compounds read low; B-score at 10 µM;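 active = B-score under library mean minus 4 SD, starting fluorescence ratio at most library mean plus 5 SD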;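 note: more negative B-score means stronger inhibition of thallium flux through KCNK3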
KCNQ1 block – inhibitors of human KCNQ1 potassium channel. CHO-K1 KCNQ1, FluxOR thallium flux fluorescence; active compounds read high. B-score at 10 µM. actives 1.3% (n = 310,000);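 active = compounds whose thallium flux B-score, printed positive for inhibition, exceeds three library SD while starting fluorescence stays within three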;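 note: channel opened by potassium depolarization with thallium stimulus after 20 min compound exposure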
hERG rescue – hERG (human) protection from proarrhythmic block; Q12809; CHO-hERG, FluxOR thallium flux, dofetilide IC70 present; activation (rescue from dofetilide block), less the hit threshold, % at 10 µM; actives 0.51% (n = 310,000);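 active = activation above the mean of controls blocked by dofetilide plus 5 SD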;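 note: thallium influx through hERG after potassium depolarization seen as dye fluorescence rise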
KCNQ1 act – potentiates or activates the human KCNQ1 potassium channel; CHO-K1 KCNQ1, thallium flux FluxOR fluorescence; active compounds read high; B-score at 10 µM; actives 0.35% (n = 310,000); AID 2648; P51787;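 active = fluorescence ratio B-score, a plate-corrected score, at least three library SD, with initial intensity B-score within 5 SD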
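assay system = KCNQ1-transfected CHO-K1 cells | medium = assay buffer with matched DMSO | probe or stimulus = depolarizing K+/Tl+ stimulus, K2SO4 and Tl2SO4 each 12.5 mM in 5x stock | dosing = single dose | incubation = dye 90 min, compound 20 min, room temperature | detection = kinetic FluxOR fluorescence, 10 s baseline plus 110 s post-stimulus | evaluation = ratio B score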
Numbers stand for hits; - = inactive; . = no result shown. Hits are enriched below; roughly 3.1% of the tested compounds scored in any of these assays.

SMILES	KCNK9 inh	KCNK3 block	KCNQ1 block	hERG rescue	KCNQ1 act
CCOC(=O)c1sc(NC(=O)c2ccc(OC(C)=O)cc2)nc1C	-	-	-	-	13
Cc1cc(C)n(C(=O)CNC(=O)c2cccc(F)c2)n1	-	-	-	-	-
COc1ccc(CCNC(=O)CCc2ccc(OC)cc2)cc1	-	-	-	-	-
O=C(NC(=S)NCc1ccccc1)c1ccc(Br)o1	-	-	-	39	59
C[C@@H](C(=O)O)[C@H]1C[C@]1(C)[C@H](NC(=O)OCc1ccccc1)c1ccccc1	-	-	-	-	-
CN(c1ccc(C(=O)NCc2ccc3c(c2)OCO3)cc1)S(=O)(=O)c1ccccc1	-	-	-	-	-
Cc1ccc(NC(=O)Cc2ccc(Cl)cc2)cc1S(=O)(=O)N1CCCCCC1	.	-9.05	.	.	.
CC12CCC(C/C1=N\N=C1\NC(=O)/C(=C\c3ccc(Cl)cc3)S1)C2(C)C (stereo not given)	-	-	-	7.0	21
Clc1ccc(OCc2nc(-c3ccc(Br)o3)no2)cc1	-	-	-	-	-
COc1cc(OC)c(-c2sc(Nc3ccccc3)n[n+]2-c2ccc(F)cc2)cc1OC	-	-	-	-	-
O=C(COC(=O)c1ccc(O)cc1)Nc1cc(C(F)(F)F)ccc1Cl	-	-	-	-	-
O=C(c1ccc(Br)s1)N1CCN(c2ccccn2)CC1	-	-	-	-	-
CCC(C(=O)NCCCN1CCN(CCCNC(=O)C(CC)c2ccccc2)CC1)c1ccccc1 (stereo not given)	-	-	-	4.9	-
CC(NC(=O)c1ccncc1)C(C)(C)C (stereo not given)	-	-	-	-	41
COc1cccc(-c2nn(-c3ccccc3)cc2CN(C)Cc2c(C)nc3ccccn23)c1	-	-	-	-	-
COc1ccc(C(=O)NC2CCN(S(=O)(=O)c3ccccc3)CC2)cc1	-	-	-	-	-
C/C(=C/CCC(C)C1CCC2(C)C3CCC4C(C)(C)C(=O)CCC4(C)C3=CCC12C)C(=O)O (stereo not given)	-	.	-	9.5	29
CCOC(=O)c1[nH]c(=O)[nH]c1COC(=O)c1cc2ccccc2o1	-	-	-	6.2	-
COc1cccc(C(=O)N(Cc2nc(-c3ccc(C)cc3)no2)C(C)C)c1	-	-	-	-	-
O=C(CCn1c(=O)oc2ccccc21)N1CCN(c2ccccc2F)CC1	-	-	-	5.3	-
CC(=N\NC(=O)c1ccc([N+](=O)[O-])cc1)/C(=N/O)C(=O)Nc1ccccc1	-	-	6	-	-
CCN(C(=O)CSc1nc2ccc(O)cc2c(=O)n1-c1ccc(OC)c(OC)c1)C1CCS(=O)(=O)C1 (stereo not given)	.	-	.	.	.
CC1(C)CC(N2CCN(CCO)CC2)=CC(=S)N1	-	-	-	-	10
N#CCSc1nnc(COc2cccc3ccccc23)n1-c1ccccc1	-	-	-	-	-
c1cncc(-c2nn[nH]n2)c1	-	-	-	7.5	-
SMILES	KCNK9 inh	KCNK3 block	KCNQ1 block	hERG rescue	KCNQ1 act
S=c1nc(SCc2ccccc2)[nH]c2ccccc12	-	-	-	74	54
CCOc1ccc(NC(=O)CN(C)C(=O)C2CC(=O)N(c3cccc(SC)c3)C2)cc1OCC (stereo not given)	.	-	.	.	.
COc1cc(/C=C/c2nc(N)nc(-c3ccccc3O)n2)cc(OC)c1OC	-7.7	-	-	-	-
CC(C)c1ccc(NC(=O)COC(=O)[C@@H]2CCCN2C(=O)c2cccs2)cc1	.	-	.	.	.
COc1cc(OC)cc(-c2nnc(Nc3nc4c(F)cccc4s3)o2)c1	-	-	-	5.9	22
O=[N+]([O-])c1cccc(/C=C/c2nc3ccc([N+](=O)[O-])cc3[nH]2)c1	-	-	9	-	-
O=C(CSc1nc(C(F)(F)F)cc(=O)[nH]1)N1CCC(Cc2ccccc2)CC1	-	-	6	-	-
O=C(Nc1cccc([N+](=O)[O-])c1)Nc1cccc([N+](=O)[O-])c1	-	-	8	-	-
CCOc1ccc(-n2c(-c3ccccc3)c[n+]3c2CCC3)cc1	-	-	-	-	-
O=CN1CCCN(C(=O)CC2C(=O)NCCN2Cc2cccc(Oc3ccccc3)c2)CC1 (stereo not given)	-	-	-	-	-
COC(=O)[C@]1(Cc2ccccc2)N[C@H](CN(C)C(=O)Nc2ccc(C)cc2)[C@@H]2C(=O)N(C)C(=O)[C@@H]21	.	-	.	.	.
COC(=O)N/N=C/c1cc(C)n(-c2cccc3ccccc23)c1C	-7.04	-	-	-	-
Cc1ccc(NC(=O)CC(O)(C(F)(F)F)C(F)(F)F)cc1	-	-	7	-	-
O=C(c1ccco1)N1CCN(S(=O)(=O)c2ccc(C3CCCCC3)cc2)CC1	-	-	-	8.2	-
Cc1ccc(C2=CC(C)(c3ccc(C)cc3)Nc3nc(C(F)(F)F)nn32)cc1 (stereo not given)	-8	-	-	-	-
COc1ccc(OC)c(C2C3CN(C(C)C)CC=C3C(C#N)=C(N)C2(C#N)C#N)c1 (stereo not given)	-	-	6	-	-
O=C(OCc1nnn(Cc2ccccc2)c1-c1c(COC(=O)c2ccccc2)nnn1Cc1ccccc1)c1ccccc1	.	-	.	.	.
C=C1C(=O)O[C@H]2C1CC[C@@](C)(O)C13C=CC(C)(C21)C1(C3)C(=O)O[C@@H]2C3C(C)=CCC3[C@](C)(O)C[C@H](OC(C)=O)C21 (stereo not given in full)	-	-	-	5.9	-
Cc1nc(NC(=O)CN2CCC(O)(c3ccc(F)cc3)CC2)sc1C	-	-	-	-	-
CCOC(=O)C1=C(C)N(c2ccccc2)C(=O)/C1=C\c1ccc(O)c(OC)c1	-6.8	-	-	-	-
CN(c1ccc(F)cc1)S(=O)(=O)c1ccc(Cl)c(C(=O)Nc2ccc3c(c2)CCC3)c1	-6.9	-	-	-	-
COc1ccc(CCNC(=O)Cc2cc3c(cc2[N+](=O)[O-])OCO3)cc1OC	.	-	.	.	.
O=C(NNC(=S)NCc1ccccc1)c1ccc(Br)o1	-	-	-	-	-
Cc1nn2c3c(cnc2c1-c1ccc(Cl)cc1)C(=O)CC(c1ccco1)C3 (stereo not given)	-	-	-	-	-
COc1cccc(C(=O)NCCSCc2c(F)cccc2Cl)c1	-	-	-	-	-
Cc1ccc(C2=NOC(=O)/C2=C\C=C\c2ccccc2)cc1	-	-	-	-	8
O=C(CCC(=O)Nc1ccc(Cl)cc1)N/N=C/c1ccc2c(c1)OCO2	-	-	6	-	-
O=C(COc1ccc(Cl)cc1Br)Nc1ccccc1N1CCCC1	-	-	-	-	-
C[C@@]12C(=O)N(CC3CCCO3)CC(=O)N1[C@H]1c3ccccc3OC[C@@H]1[C@@H]2c1ccccc1 (stereo not given in full)	.	-	.	.	.
